# From ChEMBL document CHEMBL1148329, “Synthesis and structure-activity studies on N-[5-(1H-imidazol-4-yl)-5,6,7,8-tetrahydro-1-naphthalenyl]methanesulfonamide, an imidazole-containing alpha(1A)-adrenoceptor agonist” (J Med Chem, 2004)
# Legend:
# [1] = target: Alpha adrenergic receptor 1A and 1D (Rattus norvegicus) (UniProt P23944+P43140); assay: Selectivity is ratio of pKi (binding affinity) of Alpha-1D to that of alpha1A; format: protein assay
# [2] = target: T1, Alpha-1D adrenergic receptor (Rattus norvegicus, UniProt P23944); assay: In vitro binding affinity towards alpha-1D adrenergic receptor of rat clone in radioligand binding assay
# T1 sequence (P23944 whole entry): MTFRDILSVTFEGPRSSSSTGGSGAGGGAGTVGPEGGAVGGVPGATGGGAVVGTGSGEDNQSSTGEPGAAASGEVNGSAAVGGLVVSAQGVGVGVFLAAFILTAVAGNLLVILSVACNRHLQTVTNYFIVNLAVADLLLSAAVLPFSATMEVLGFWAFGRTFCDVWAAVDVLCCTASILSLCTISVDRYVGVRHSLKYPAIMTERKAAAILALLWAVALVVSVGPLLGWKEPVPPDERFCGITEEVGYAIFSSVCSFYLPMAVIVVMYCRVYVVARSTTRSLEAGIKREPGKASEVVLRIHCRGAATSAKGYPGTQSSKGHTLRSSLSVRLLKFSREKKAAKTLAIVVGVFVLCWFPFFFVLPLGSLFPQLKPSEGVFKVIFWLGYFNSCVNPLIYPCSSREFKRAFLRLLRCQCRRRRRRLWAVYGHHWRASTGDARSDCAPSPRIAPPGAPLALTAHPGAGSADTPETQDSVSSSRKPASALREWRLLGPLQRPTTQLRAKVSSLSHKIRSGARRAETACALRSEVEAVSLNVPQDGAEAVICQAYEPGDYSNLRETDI
# In short: (§1)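 Radioligand binding at α1 subtypes: α1A from rat submaxillary gland, α1B hamster clone, α1D rat clone. Run essentially per an earlier method.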
# [3] = target: Alpha adrenergic receptor 1A and 1B (Rattus norvegicus) (UniProt P15823+P43140); assay: Selectivity is ratio of pKi (binding affinity) of alpha-1B receptor to that of alpha-1A receptor.; format: protein assay
# Alpha adrenergic receptor 1A and 1B (Rattus norvegicus), sequence (P15823 whole entry, looked up, one chain of several): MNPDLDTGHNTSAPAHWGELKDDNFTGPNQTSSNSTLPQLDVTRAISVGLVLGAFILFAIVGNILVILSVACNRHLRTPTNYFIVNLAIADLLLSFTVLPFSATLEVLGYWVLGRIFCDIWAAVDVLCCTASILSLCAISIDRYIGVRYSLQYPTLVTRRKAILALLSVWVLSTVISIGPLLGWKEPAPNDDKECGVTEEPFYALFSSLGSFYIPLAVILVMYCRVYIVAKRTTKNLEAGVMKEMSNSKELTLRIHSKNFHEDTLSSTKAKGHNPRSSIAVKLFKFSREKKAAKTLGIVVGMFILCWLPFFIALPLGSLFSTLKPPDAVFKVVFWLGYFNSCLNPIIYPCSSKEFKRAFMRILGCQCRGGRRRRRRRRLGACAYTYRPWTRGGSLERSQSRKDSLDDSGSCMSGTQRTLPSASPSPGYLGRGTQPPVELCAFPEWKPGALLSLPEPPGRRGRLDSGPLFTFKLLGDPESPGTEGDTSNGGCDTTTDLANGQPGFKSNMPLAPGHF
# [4] = target: T2, Alpha-1A adrenergic receptor (Rattus norvegicus, UniProt P43140); assay: In vitro binding affinity towards alpha-1A adrenergic receptor of rat submaxillary gland in radioligand binding assay; in short: as §1
# T2 sequence (P43140 whole entry): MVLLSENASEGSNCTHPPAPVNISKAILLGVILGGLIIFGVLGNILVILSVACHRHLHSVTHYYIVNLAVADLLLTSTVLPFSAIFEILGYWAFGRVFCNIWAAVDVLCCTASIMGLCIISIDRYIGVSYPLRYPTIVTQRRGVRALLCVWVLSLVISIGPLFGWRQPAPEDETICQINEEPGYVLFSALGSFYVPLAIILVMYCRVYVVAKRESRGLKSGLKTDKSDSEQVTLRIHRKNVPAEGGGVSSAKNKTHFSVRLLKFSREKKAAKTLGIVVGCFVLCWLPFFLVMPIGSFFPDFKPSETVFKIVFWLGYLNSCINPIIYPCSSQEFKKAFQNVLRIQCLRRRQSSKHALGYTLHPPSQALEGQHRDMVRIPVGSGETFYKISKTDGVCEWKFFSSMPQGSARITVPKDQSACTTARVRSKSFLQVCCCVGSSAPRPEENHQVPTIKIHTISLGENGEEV
# [5] = target: T3, Alpha-1B adrenergic receptor (Mesocricetus auratus, UniProt P18841); assay: In vitro binding affinity towards alpha-1B adrenergic receptor of hamster clone in radioligand binding assay; format: single protein; in short: as §1
# T3 sequence (P18841 whole entry): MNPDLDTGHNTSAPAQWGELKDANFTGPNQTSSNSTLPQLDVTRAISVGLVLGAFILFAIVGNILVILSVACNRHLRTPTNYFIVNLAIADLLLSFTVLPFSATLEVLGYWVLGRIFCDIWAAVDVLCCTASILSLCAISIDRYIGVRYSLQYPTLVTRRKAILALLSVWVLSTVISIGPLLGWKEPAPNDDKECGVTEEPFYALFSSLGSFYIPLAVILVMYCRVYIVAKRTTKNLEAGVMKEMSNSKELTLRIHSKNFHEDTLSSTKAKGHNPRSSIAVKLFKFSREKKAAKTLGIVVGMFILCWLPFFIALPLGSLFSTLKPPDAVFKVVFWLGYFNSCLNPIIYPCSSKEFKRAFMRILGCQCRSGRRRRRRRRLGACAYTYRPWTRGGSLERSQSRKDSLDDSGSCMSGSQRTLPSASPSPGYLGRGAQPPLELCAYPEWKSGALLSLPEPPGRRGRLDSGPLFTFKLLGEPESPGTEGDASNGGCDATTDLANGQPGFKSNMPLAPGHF
# [6] = target: T4, Alpha-1A adrenergic receptor (Oryctolagus cuniculus) (UniProt O02824); assay: Efficacy relative to phenylephrine (PE) to constrict tissue containing the alpha-1A adrenergic receptor in rabbit urethra; format: functional, tissue-based
# T4 sequence (whole entry): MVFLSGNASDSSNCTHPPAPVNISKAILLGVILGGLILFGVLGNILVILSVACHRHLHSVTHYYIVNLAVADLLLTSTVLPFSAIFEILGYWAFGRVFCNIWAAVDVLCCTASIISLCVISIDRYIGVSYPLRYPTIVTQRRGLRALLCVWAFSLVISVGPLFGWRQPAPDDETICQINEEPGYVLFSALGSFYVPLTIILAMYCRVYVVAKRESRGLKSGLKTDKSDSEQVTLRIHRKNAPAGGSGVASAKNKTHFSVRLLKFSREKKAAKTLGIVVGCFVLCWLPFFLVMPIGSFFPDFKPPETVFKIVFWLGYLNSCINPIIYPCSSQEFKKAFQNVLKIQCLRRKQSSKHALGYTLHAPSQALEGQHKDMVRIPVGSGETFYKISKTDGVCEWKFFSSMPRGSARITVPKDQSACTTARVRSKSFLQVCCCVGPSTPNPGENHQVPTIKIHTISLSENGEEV
# In short: (§2)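 α1-agonist dose–response curves in isolated tissue: rabbit urethra (α1A), rat spleen (α1B), rat aorta (α1D). Agonist potency and efficacy read from the concentration–response curves.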
# [7] = target: T4, Alpha-1A adrenergic receptor (Oryctolagus cuniculus); assay: Functional agonism of the compounds to constrict tissue containing the alpha-1A adrenergic receptor in rabbit urethra; format: tissue-based; in short: as §2
# Canis familiaris [8] = species: Canis familiaris; assay: Ratio of MAP ED delta20 to that of IUP ED delta5
# Canis familiaris [9] = assay: Uroselectivity was determined by measuring effective dose required for 20 mmHg increase of mean arterial pressure (MAP) in vivo in dog; format: functional, Canis lupus familiaris, Artery
# In short: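 Dog model recording intraurethral pressure (IUP) and mean arterial pressure (MAP) simultaneously. Increasing iv doses given, maximal effect of each dose taken. Doses giving a 5 mmHg rise in IUP (ED Δ5) or 20 mmHg rise in MAP (ED Δ20) were calculated, in nmol/kg ± SEM, n ≥ 4 (2 or 3 where footnoted).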
Compound,Selectivity [1],Ki [2] [µM],Selectivity [3],Ki [4] [µM],Ki [5] [µM],Efficacy [6] [%],pD2 [7],Ratio (Canis familiaris [8]),ED delta20 (Canis familiaris [9]) [nM/kg]
CCS(=O)(=O)Nc1cc(F)cc2c1CCCC2c1c[nH]cn1 (configuration not stated),44,3.63,> 121,0.0832,> 10,,,,
Cc1ccc(NS(C)(=O)=O)c2c1C(c1c[nH]cn1)CCC2 (configuration not stated),7,,> 26,,> 10,35,4.4,,
CCS(=O)(=O)Nc1cccc(Sc2c[nH]cn2)c1,,> 10,,> 10,> 10,,,,
CS(=O)(=O)Nc1ccc(F)c2c1CCCC2c1c[nH]cn1 (configuration not stated),10,,> 32,,> 10,64,5.31,1,632
CCS(=O)(=O)Nc1cccc(CC2CN=CN2)c1 (configuration not stated),,6.46,,> 10,10,,,,
CS(=O)(=O)Nc1ccc(Cl)c2c1CCCC2c1c[nH]cn1 (configuration not stated),6,,> 20,,> 10,41,4.35,,
CS(=O)(=O)Nc1cccc2c1CCCCC2c1c[nH]cn1 (configuration not stated),2,,> 7,,,17,4.72,,
CCS(=O)(=O)Nc1cccc(CC2CCCN2)c1 (configuration not stated),1,0.501,> 10,0.708,> 10,17,4.44,,
CCS(=O)(=O)Nc1cccc2c1CCCC2CNC (configuration not stated),> 7,> 10,> 7,1.38,> 10,,,,
CCS(=O)(=O)Nc1cccc2c1COC2c1c[nH]cn1 (configuration not stated),10,> 10,10,,> 10,,,,
CCS(=O)(=O)Nc1cccc2c1SCCC2c1c[nH]cn1 (configuration not stated),10,> 10,10,,> 10,,,,
CCS(=O)(=O)Nc1cccc2c1CCCC2c1c[nH]c(C)n1 (configuration not stated),> 10,> 10,> 10,,> 10,,,,
CCS(=O)(=O)Nc1cccc(S(=O)(=O)c2c[nH]cn2)c1,,> 10,,> 10,> 10,,,,
CCS(=O)(=O)Nc1cccc(NC2=NCCN2)c1,< 0.04,0.355,> 3,2.95,> 10,,,,
Cn1cncc1C1CCCc2c(NS(C)(=O)=O)cccc21 (configuration not stated),,> 10,,> 10,> 10,,,,
CCS(=O)(=O)Nc1cc(C2CCCCC2)cc2c1CCCC2c1c[nH]cn1 (configuration not stated),2,,3,,,,,,
CCCS(=O)(=O)Nc1cccc2c1CCCC2c1c[nH]cn1 (configuration not stated),> 6,> 10,> 6,1.7,> 10,,,,
CCS(=O)(=O)Nc1cccc(-c2c[nH]cn2)c1,,> 10,,> 10,> 10,,,,
CCS(=O)(=O)Nc1cccc(Cc2c[nH]cn2)c1C,8,1,60,0.129,8.13,69,,5.6,202
CC(c1cccc(NS(C)(=O)=O)c1)c1c[nH]cn1 (configuration not stated),1,,10,,> 10,92,5.38,3.4,234
O=S(=O)(Nc1cccc2c1CCCC2c1c[nH]cn1)C1CC1 (configuration not stated),5,2.69,> 19,0.537,> 10,51,5.25,,
CS(=O)(=O)Nc1ccc(O)c2c1CCCC2c1c[nH]cn1 (configuration not stated),> 14,> 10,> 14,,> 10,34,4.61,,
CC(C)S(=O)(=O)Nc1cccc2c1CCCC2c1c[nH]cn1 (configuration not stated),2,2.04,> 9,1.15,> 10,74,5.17,,
CCS(=O)(=O)Nc1cccc2c1CCCC2(O)c1c[nH]cn1 (configuration not stated),1,> 10,1,> 10,> 10,,,,
